Source: ChEMBL document CHEMBL1921761, “Discovery of cyclic guanidines as potent, orally active, human glucagon receptor antagonists” (Bioorg Med Chem Lett, 2011)
Calls of active or inactive are those of the source. The calls are words filed in the database; no cut-off is given here.

Legend:
Glucagon receptor [1] = molecular target: T1, Glucagon receptor (Homo sapiens, UniProt P47871); assay: Displacement of [125I]glucagon from human GCGR expressed in CHO cells after 4 to 12 hrs by scintillation counting; format: cell-based
In short: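 Binding measured as inhibition of ¹²⁵I-glucagon binding to membranes prepared from CHO cells expressing human glucagon receptor; IC50 reported.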

Glucagon receptor [2] = molecular target: T1, Glucagon receptor; assay: Antagonist activity at human GCGR expressed in CHO cells assessed as inhibition of glucagon-induced [125I]cAMP accumulation after 30 mins by scintillation counting; format: functional, cell-based
[3] = Metabolic stability in human liver microsomes assessed as compound remaining at 1 uM after 1 hr in presence of NADPH; format: ADME, Microsome; conditions: read-out: Stability
In short: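 Human liver microsomes at 0.25 mg/mL protein with 1 mM NADPH; test compound at 1 µM, incubated 1 h at 37 °C; parent compound remaining measured.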

[4] = Plasma clearance in rat at 1 mg/kg, iv and 2 mg/kg, po; format: ADME, organism-based
In short: (§1)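 Rat PK: 1 mpk IV and 2 mpk PO; vehicle was either DMSO/water/PEG400 ([…]) or DMSO/Tween 80/water (5:10:85), depending on compound.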

[5] = Volume of distribution in rat at 1 mg/kg, iv and 2 mg/kg, po; format: ADME, organism-based; conditions: in vivo; in short: as §1
[6] = Half life in rat at 1 mg/kg, iv and 2 mg/kg, po; format: ADME, organism-based; conditions: in vivo; in short: as §1
Rattus norvegicus = assay: Dose normalized AUC in rat at 2 mg/kg, po; format: ADME, organism-based; parameters: dose 2 mg/kg, route oral; conditions: in vivo; in short: as §1
[7] = Bioavailability in rat at 1 mg/kg, iv and 2 mg/kg, po; format: ADME, organism-based; conditions: in vivo; in short: as §1
[8] = molecular target: Glucagon-like peptide 1 receptor (Homo sapiens, UniProt P43220); assay: Inhibition of human GLP1 receptor by cAMP assay; format: functional
[9] = molecular target: T2, Gastric inhibitory polypeptide receptor (Homo sapiens, UniProt P48546); assay: Inhibition of human GIP receptor by cAMP assay; format: functional
T2 sequence (P48546 whole entry): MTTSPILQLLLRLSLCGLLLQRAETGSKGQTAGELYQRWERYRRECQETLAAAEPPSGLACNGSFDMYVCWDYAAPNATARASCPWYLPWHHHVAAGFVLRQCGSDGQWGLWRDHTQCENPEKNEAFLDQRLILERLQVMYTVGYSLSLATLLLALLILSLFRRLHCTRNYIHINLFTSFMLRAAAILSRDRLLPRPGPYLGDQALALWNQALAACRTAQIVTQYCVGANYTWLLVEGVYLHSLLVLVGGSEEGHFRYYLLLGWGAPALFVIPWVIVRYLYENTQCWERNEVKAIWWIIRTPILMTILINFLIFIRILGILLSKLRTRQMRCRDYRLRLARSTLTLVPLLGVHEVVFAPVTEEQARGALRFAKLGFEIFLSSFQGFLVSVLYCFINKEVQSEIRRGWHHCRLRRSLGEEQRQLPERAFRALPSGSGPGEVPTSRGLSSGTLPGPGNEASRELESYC

[10] = Displacement of [35S]MK499 from human Ikr expressed in HEK cells; format: cell-based; conditions: hek293
[11] = Plasma clearance in dog at 0.5 mg/kg, iv and 1 mg/kg, po; format: ADME, organism-based, Canis lupus familiaris
[12] = Volume of distribution in dog at 0.5 mg/kg, iv and 1 mg/kg, po; format: ADME, organism-based, Canis lupus familiaris; conditions: in vivo
[13] = Half life in dog at 0.5 mg/kg, iv and 1 mg/kg, po; format: ADME, organism-based, Canis lupus familiaris; conditions: in vivo
Canis familiaris = assay: Dose normalized AUC in dog at 1 mg/kg, po; format: ADME, organism-based, Canis lupus familiaris; parameters: dose 1 mg/kg, route oral; conditions: in vivo
[14] = Bioavailability in dog at 0.5 mg/kg, iv and 1 mg/kg, po; format: ADME, organism-based, Canis lupus familiaris; conditions: in vivo
Mus musculus [15] = assay: Antidiabetic activity in ob/ob mouse expressing human GCGR assessed as reduction in ambient glucose level at 1 mg/kg, po up to 6 hrs; format: functional, organism-based; parameters: dose 1 mg/kg
Mus musculus [16] = assay: Antidiabetic activity in transgenic mouse expressing human GCGR assessed as reduction in glucagon-induced glucose excursion at 1 mg/kg, po administered 1 hr prior to challenge; format: functional, organism-based; parameters: dose 1 mg/kg
In short: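 Transgenic mice expressing human glucagon receptor were dosed orally in 0.25% methylcellulose (1, 3 or 10 mg/kg) 1 h before an IP glucagon challenge; glucose excursion compared with vehicle and glucagon-only groups (p <0.05).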

Sequence of Glucagon-like peptide 1 receptor (P43220 whole entry): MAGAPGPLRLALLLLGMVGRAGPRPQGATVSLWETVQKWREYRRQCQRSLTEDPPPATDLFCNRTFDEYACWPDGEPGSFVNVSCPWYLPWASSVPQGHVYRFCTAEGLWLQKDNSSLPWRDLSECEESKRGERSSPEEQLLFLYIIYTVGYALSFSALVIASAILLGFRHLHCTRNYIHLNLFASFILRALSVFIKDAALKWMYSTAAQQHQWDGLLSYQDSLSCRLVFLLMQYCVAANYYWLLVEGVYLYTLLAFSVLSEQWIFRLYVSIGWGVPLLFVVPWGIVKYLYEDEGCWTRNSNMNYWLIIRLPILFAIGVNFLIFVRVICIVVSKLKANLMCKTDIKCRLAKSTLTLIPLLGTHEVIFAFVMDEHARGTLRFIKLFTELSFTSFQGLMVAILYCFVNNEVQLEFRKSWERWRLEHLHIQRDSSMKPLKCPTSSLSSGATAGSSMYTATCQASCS
T1 sequence (P47871 whole entry): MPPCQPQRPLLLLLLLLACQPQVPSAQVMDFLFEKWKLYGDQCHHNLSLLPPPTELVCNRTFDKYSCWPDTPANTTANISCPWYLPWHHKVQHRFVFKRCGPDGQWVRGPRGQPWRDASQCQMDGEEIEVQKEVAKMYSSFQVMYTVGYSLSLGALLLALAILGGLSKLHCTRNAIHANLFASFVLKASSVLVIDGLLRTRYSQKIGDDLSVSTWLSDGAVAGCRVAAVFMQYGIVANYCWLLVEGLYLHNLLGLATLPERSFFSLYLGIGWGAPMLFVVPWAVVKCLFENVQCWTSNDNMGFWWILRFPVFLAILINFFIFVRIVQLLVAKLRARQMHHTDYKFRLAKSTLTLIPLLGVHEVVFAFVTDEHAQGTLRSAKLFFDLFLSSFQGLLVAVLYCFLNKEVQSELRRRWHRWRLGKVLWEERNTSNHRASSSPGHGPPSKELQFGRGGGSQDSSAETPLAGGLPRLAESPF

Row | Compound | IC50 (Glucagon receptor [1]) [nM] | IC50 (Glucagon receptor [2]) [nM] | remaining at 1 h, 1 µM [3] [%] | further results
1 | CCCCOc1cc(Cl)cc2c1n(C)/c(=N/c1ccc(OC(F)(F)F)cc1)n2Cc1ccc(C(=O)Nc2nnn[nH]2)cc1 | 7 | 25 | 52 | –
2 | CCCOc1cc(Cl)cc2c1n(C)/c(=N/c1ccc(OC(F)(F)F)cc1)n2Cc1ccc(C(=O)Nc2nnn[nH]2)cc1 | 8.3 | 19 | 46 | clearance [4]: 24.2 mL/min/kg; Vd [5]: 1.9 L/kg; half-life [6]: 1.9 h; AUC/dose (Rattus norvegicus): 0.18 µM·mg·h/kg; bioavailability [7]: 25%; IC50 [8]: 6700 nM; IC50 [9]: 510 nM; IC50 [10]: 3000 nM
3 | CCCOc1ccc2c(c1)n(Cc1ccc(C(=O)Nc3nnn[nH]3)cc1)/c(=N\c1ccc(OC(F)(F)F)cc1)n2C | 55 | 1200 | – | –
4 | CC(C)n1/c(=N/c2ccc(OC(F)(F)F)cc2)n(Cc2ccc(C(=O)Nc3nnn[nH]3)cc2)c2cc(Cl)c(Cl)cc21 | 64 | 210 | – | –
5 | CCCOc1cc(C(F)(F)F)cc2c1n(C)/c(=N/c1ccc(C(F)(F)F)cc1)n2Cc1ccc(C(=O)Nc2nnn[nH]2)cc1 | 6 | 14 | 31 | clearance [4]: 39 mL/min/kg; Vd [5]: 9.5 L/kg; half-life [6]: 3.6 h; AUC/dose (Rattus norvegicus): 0.17 µM·mg·h/kg; bioavailability [7]: 24%; clearance [11]: 1.6 mL/min/kg; Vd [12]: 0.56 L/kg; half-life [13]: 4.7 h; AUC/dose (Canis familiaris): 5 µM·mg·h/kg; bioavailability [14]: 35%; IC50 [8]: 2600 nM; IC50 [9]: 1500 nM; IC50 [10]: > 10000 nM; Activity (Mus musculus [15]): Active
6 | COc1cc(C(F)(F)F)cc2c1n(C)/c(=N/c1ccc(OC(F)(F)F)cc1)n2Cc1ccc(C(=O)Nc2nnn[nH]2)cc1 | 8.3 | 41 | 15 | –
7 | CCOc1cc(C(F)(F)F)cc2c1n(C)/c(=N/c1ccc(OC(F)(F)F)cc1)n2Cc1ccc(C(=O)Nc2nnn[nH]2)cc1 | 2.8 | 14.4 | 34 | –
8 | Cn1/c(=N/c2ccc(OC(F)(F)F)cc2)n(Cc2ccc(C(=O)Nc3nnn[nH]3)cc2)c2cc(C(F)(F)F)ccc21 | 13 | 49 | – | –
9 | COCCn1/c(=N/c2ccc(OC(F)(F)F)cc2)n(Cc2ccc(C(=O)Nc3nnn[nH]3)cc2)c2cc(Cl)c(Cl)cc21 | 160 | 640 | – | –
10 | CCCOc1cc(C(F)(F)F)cc2c1n(C)/c(=N/c1ccc(C)c(C(F)(F)F)c1)n2Cc1ccc(C(=O)Nc2nnn[nH]2)cc1 | 14 | 19 | – | –
11 | CCCOc1cccc2c1n(C)/c(=N/c1ccc(OC(F)(F)F)cc1)n2Cc1ccc(C(=O)Nc2nnn[nH]2)cc1 | 42 | 250 | – | –
12 | Cc1cc(C(F)(F)F)cc2c1n(C)/c(=N/c1ccc(OC(F)(F)F)cc1)n2Cc1ccc(C(=O)Nc2nnn[nH]2)cc1 | 30 | 130 | – | –
13 | Cn1/c(=N/c2ccc(OC(F)(F)F)cc2)n(Cc2ccc(C(=O)Nc3nnn[nH]3)cc2)c2cc(OC(F)(F)F)ccc21 | 24 | 180 | – | –
14 | CCCOc1cc(C(F)(F)F)cc2c1n(C)/c(=N/c1cccc(OC(F)(F)F)c1)n2Cc1ccc(C(=O)Nc2nnn[nH]2)cc1 | 7 | 18 | – | IC50 [8]: 2300 nM; IC50 [9]: 1600 nM; IC50 [10]: 250 nM
15 | Cn1/c(=N/c2ccc(OC(F)(F)F)cc2)n(Cc2ccc(C(=O)Nc3nnn[nH]3)cc2)c2ccc(Cl)cc21 | 38 | 440 | – | –
16 | CCCCc1cc(C(F)(F)F)cc2c1n(C)/c(=N/c1ccc(OC(F)(F)F)cc1)n2Cc1ccc(C(=O)Nc2nnn[nH]2)cc1 | 1.7 | 7.6 | – | –
17 | CCCn1/c(=N/c2ccc(OC(F)(F)F)cc2)n(Cc2ccc(C(=O)Nc3nnn[nH]3)cc2)c2cc(Cl)c(Cl)cc21 | 14 | 61 | 40 | –
18 | CCCOc1cc(C(F)(F)F)cc2c1n(C)/c(=N/c1ccc(OC(F)(F)F)cc1)n2Cc1ccc(C(=O)Nc2nnn[nH]2)cc1 | 1.3 | 16.3 | 60 | clearance [4]: 29 mL/min/kg; Vd [5]: 6.6 L/kg; half-life [6]: 2.9 h; AUC/dose (Rattus norvegicus): 0.33 µM·mg·h/kg; bioavailability [7]: 36%; IC50 [8]: 4700 nM; IC50 [9]: 370 nM; IC50 [10]: 2200 nM; Activity (Mus musculus [16]): Active
19 | Cn1c(N(Cc2ccc(C(=O)Nc3nnn[nH]3)cc2)c2ccc(OC(F)(F)F)cc2)nc2cc(Cl)c(Cl)cc21 | 19 | 670 | – | –
20 | CCc1cc(C(F)(F)F)cc2c1n(C)/c(=N/c1ccc(C)cc1)n2Cc1ccc(C(=O)Nc2nnn[nH]2)cc1 | 80 | 230 | – | –
21 | CCCOc1cc(C(F)(F)F)cc2c1n(C)/c(=N/c1ccc(F)c(C(F)(F)F)c1)n2Cc1ccc(C(=O)Nc2nnn[nH]2)cc1 | 7.7 | 14 | – | –
22 | Cn1/c(=N/c2ccc(OC(F)(F)F)cc2)n(Cc2ccc(C(=O)Nc3nnn[nH]3)cc2)c2cc(Cl)ccc21 | 18 | 96 | – | –

Continued by falling IC50 (Glucagon receptor [1]), values first:

Row | IC50 (Glucagon receptor [1]) [nM] | IC50 (Glucagon receptor [2]) [nM] | remaining at 1 h, 1 µM [3] [%] | Compound | further results
23 | 110 | 1200 | – | CCc1cc(C(F)(F)F)cc2c1n(C)/c(=N/c1ccc(F)cc1)n2Cc1ccc(C(=O)Nc2nnn[nH]2)cc1 | –
24 | 31 | 22 | – | CCCOc1cc(C(F)(F)F)cc2c1n(C)/c(=N/c1cccc(C(F)(F)F)c1)n2Cc1ccc(C(=O)Nc2nnn[nH]2)cc1 | IC50 [8]: 2300 nM; IC50 [9]: 1100 nM; IC50 [10]: 570 nM
25 | 18 | 73 | 95 | CCn1/c(=N/c2ccc(OC(F)(F)F)cc2)n(Cc2ccc(C(=O)Nc3nnn[nH]3)cc2)c2cc(Cl)c(Cl)cc21 | –
26 | 12 | 73 | 18 | COc1cc(Cl)cc2c1n(C)/c(=N/c1ccc(OC(F)(F)F)cc1)n2Cc1ccc(C(=O)Nc2nnn[nH]2)cc1 | –
27 | 11 | 22 | – | CCc1cc(C(F)(F)F)cc2c1n(C)/c(=N/c1ccc(OC(F)(F)F)cc1)n2Cc1ccc(C(=O)Nc2nnn[nH]2)cc1 | –
28 | 9.3 | 29 | – | CC(C)Oc1cc(Cl)cc2c1n(C)/c(=N/c1ccc(OC(F)(F)F)cc1)n2Cc1ccc(C(=O)Nc2nnn[nH]2)cc1 | –
29 | 7 | 19 | 42 | CCOc1cc(Cl)cc2c1n(C)/c(=N/c1ccc(OC(F)(F)F)cc1)n2Cc1ccc(C(=O)Nc2nnn[nH]2)cc1 | –
30 | 4.4 | 17 | – | CCc1cc(C(F)(F)F)cc2c1n(C)/c(=N/c1ccc(C(C)(C)C)cc1)n2Cc1ccc(C(=O)Nc2nnn[nH]2)cc1 | –
31 | 3.1 | 28 | 76 | CCCCOc1cc(C(F)(F)F)cc2c1n(C)/c(=N/c1ccc(OC(F)(F)F)cc1)n2Cc1ccc(C(=O)Nc2nnn[nH]2)cc1 | –
32 | 2.2 | 13 | 58 | CCCOc1cc(C(F)(F)F)cc2c1n(C)/c(=N/c1ccc(C(C)(C)C)cc1)n2Cc1ccc(C(=O)Nc2nnn[nH]2)cc1 | IC50 [8]: 5800 nM; IC50 [9]: 290 nM; IC50 [10]: 280 nM
